# Where two headings read alike, the source gives them in different places.
# Experiments:
# [1] = molecular target: GluN1^ΔCTD/GluN2C receptors (Rattus norvegicus, UniProt P35439+Q00961); type: cell-based; settings: 50 µM compound; 10 µM L-glutamate/10 µM glycine (Fig. 1D)
# How it was run: (§1)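 Xenopus laevis oocytes were injected with GluN1a:GluN2 RNA at a 1:3 molar ratio (15-30 ng total; 10-20-fold more for CTD-deleted subunits) and kept in ND-96 at 17 °C for 1-5 days. TEVC was run at -60 mV in 116 mM NaCl, 2 mM KCl, 0.3 mM BaCl2, 5 mM HEPES, pH 7.4. […] Full-length controls came from the same batch and day; mean ± s.e.m.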
# GluN1/GluN2A receptors = GluN1/GluN2A receptors (Rattus norvegicus, UniProt P35439+Q00959); type: cell-based
# How it was run: as §1
# [2] = molecular target: GluN1/GluN2C^ΔCTD receptors (Rattus norvegicus, UniProt P35439+Q00961); assay: Two-electrode voltage clamp of GluN2C CTD-deleted receptors; type: cell-based; settings: 50 µM compound; 10 µM L-glutamate/10 µM glycine (Fig. 1B,C)
# How it was run: (§2)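 Xenopus laevis oocytes were injected with GluN1a and GluN2 RNA at a 1:3 molar ratio. The CTD was removed by a stop codon at GluN1 838K or GluN2C 855K, and 10-20-fold more RNA than wild type was injected. Oocytes were kept in ND-96 at 17 °C for 1-5 days. TEVC was run at -60 mV in Ba2+ buffer (pH 7.4). […] Full-length receptors were run alternately on the same day and oocyte batch. Values are mean ± s.e.m.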
# [3] = molecular target: GluN1^ΔCTD/GluN2D receptors (Rattus norvegicus, UniProt P35439+Q62645); type: cell-based; settings: 50 µM compound; 10 µM L-glutamate/10 µM glycine (Fig. 1D)
# How it was run: as §2
# [4] = molecular target: GluN1/GluN2A^ΔCTD receptors (Rattus norvegicus, UniProt P35439+Q00959); type: cell-based
# How it was run: as §1
# GluN1/GluN2C receptors = GluN1/GluN2C receptors (Rattus norvegicus, UniProt P35439+Q00961); type: cell-based; settings: 5 mM EGTA injected vs controls (Fig. 6C, G)
# How it was run: (§3)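 Oocytes expressed wild-type GluN1a/GluN2 receptors from 15-30 ng RNA (1:3 molar) and were held in ND-96 at 17 °C for 1-5 days. For Ca2+ chelation, 5 mM EGTA (50 nL) was injected 1-2 h before recording, with uninjected and water-injected oocytes as controls. TEVC was run at -60 mV in 116 mM NaCl, 2 mM KCl, 0.3 mM BaCl2, 5 mM HEPES (pH 7.4). […] Values are mean ± s.e.m.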
# [5] = molecular target: GluN1^ΔCTD/GluN2A receptors (Rattus norvegicus, UniProt P35439+Q00959); type: cell-based; settings: 50 µM compound; 10 µM L-glutamate/10 µM glycine (Fig. 1D)
# How it was run: as §1
# [6] = molecular target: GluN1^ΔCTD/GluN2B receptors (Rattus norvegicus, UniProt P35439+Q00960); type: cell-based; settings: 50 µM compound; 10 µM L-glutamate/10 µM glycine (Fig. 1D)
# How it was run: as §1
# [7] = system: GluN1 CTD in neurons expressing GluN1-GFP, GluN2A and GluN1-mCherry; assay: CTD-FRET; type: cell-based, rat; settings: 75 µM compound, absence of agonists, imaged 10 min after application (Fig. 8)
# How it was run: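 Rat primary hippocampal neurons were transfected at DIV 7-10 with ~2 µg total DNA (GluN1-GFP, GluN2A, GluN1-mCherry) by lipofection and imaged at 16-18 DIV in 0.87x HBSS, 5 mM HEPES, 1 mM glucose, 2.5 mM MgCl2, 0.5 mM CaCl2. Baseline and 10 min post-compound two-photon FLIM images were taken, each neuron imaged twice, compounds interleaved. Lifetimes were fit single-exponential and analysed blind; two preparations pooled.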
# GluN1/GluN2D receptors = GluN1/GluN2D receptors (Rattus norvegicus, UniProt P35439+Q62645); type: cell-based; settings: 5 mM EGTA injected vs controls (Fig. 6D, H)
# How it was run: as §3
# GluN1/GluN2B receptors = GluN1/GluN2B receptors (Rattus norvegicus, UniProt P35439+Q00960); type: cell-based
# [8] = molecular target: GluN1/GluN2B^ΔCTD receptors (Rattus norvegicus, UniProt P35439+Q00960); type: cell-based; settings: 50 µM compound; 10 µM L-glutamate/10 µM glycine (Fig. 1C)
# [9] = system: GluN1/GluN2D^ΔCTD receptors; type: cell-based, rat; settings: 50 µM compound; compared to wildtype
# [10] = molecular target: GluN1/GluN2D^ΔCTD receptors (Rattus norvegicus, UniProt P35439+Q62645); type: cell-based; settings: 50 µM compound; 10 µM L-glutamate/10 µM glycine (Fig. 1C)
# [11] = 2 µM PMA for 10 minutes, 50 µM UBP684, 100 µM PS (Fig. 7E, F)
# [12] = 10 µM FSK and 1 mM IBMX for 10 minutes, 50 µM UBP684, 100 µM PS (Fig. 7B, C)
# [13] = 50 µM compound, control media for U73122 experiment (Fig. 6I)
# Sequence of GluN1/GluN2D^ΔCTD receptors (Rattus norvegicus, UniProt P35439+Q62645) (Q62645 28-869 limits assumed, stated change not applied, other chains not shown): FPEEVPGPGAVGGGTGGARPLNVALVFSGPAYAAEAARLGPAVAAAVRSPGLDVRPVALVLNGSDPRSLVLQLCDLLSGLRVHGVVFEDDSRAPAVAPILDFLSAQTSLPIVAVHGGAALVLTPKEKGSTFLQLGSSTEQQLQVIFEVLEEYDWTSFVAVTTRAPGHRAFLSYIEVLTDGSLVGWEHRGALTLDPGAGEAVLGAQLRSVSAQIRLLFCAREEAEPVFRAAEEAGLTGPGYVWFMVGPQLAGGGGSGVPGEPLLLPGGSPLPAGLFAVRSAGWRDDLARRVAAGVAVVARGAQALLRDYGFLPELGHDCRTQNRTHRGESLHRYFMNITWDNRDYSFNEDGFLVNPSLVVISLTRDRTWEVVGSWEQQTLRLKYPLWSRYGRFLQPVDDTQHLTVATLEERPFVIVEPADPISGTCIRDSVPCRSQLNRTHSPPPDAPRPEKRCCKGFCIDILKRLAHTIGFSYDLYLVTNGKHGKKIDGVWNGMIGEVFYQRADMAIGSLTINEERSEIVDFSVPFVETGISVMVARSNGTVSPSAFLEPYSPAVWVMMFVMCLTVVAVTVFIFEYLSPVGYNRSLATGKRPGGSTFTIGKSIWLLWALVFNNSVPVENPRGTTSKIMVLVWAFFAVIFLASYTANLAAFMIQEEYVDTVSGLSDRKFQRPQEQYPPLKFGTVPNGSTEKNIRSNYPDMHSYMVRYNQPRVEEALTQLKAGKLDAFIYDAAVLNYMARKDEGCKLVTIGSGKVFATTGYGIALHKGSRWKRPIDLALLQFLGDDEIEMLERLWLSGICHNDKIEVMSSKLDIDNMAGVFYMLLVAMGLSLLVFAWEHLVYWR
# Sequence of GluN1^ΔCTD/GluN2D receptors (Q62645 28-1323, stated change not applied, other chains not shown): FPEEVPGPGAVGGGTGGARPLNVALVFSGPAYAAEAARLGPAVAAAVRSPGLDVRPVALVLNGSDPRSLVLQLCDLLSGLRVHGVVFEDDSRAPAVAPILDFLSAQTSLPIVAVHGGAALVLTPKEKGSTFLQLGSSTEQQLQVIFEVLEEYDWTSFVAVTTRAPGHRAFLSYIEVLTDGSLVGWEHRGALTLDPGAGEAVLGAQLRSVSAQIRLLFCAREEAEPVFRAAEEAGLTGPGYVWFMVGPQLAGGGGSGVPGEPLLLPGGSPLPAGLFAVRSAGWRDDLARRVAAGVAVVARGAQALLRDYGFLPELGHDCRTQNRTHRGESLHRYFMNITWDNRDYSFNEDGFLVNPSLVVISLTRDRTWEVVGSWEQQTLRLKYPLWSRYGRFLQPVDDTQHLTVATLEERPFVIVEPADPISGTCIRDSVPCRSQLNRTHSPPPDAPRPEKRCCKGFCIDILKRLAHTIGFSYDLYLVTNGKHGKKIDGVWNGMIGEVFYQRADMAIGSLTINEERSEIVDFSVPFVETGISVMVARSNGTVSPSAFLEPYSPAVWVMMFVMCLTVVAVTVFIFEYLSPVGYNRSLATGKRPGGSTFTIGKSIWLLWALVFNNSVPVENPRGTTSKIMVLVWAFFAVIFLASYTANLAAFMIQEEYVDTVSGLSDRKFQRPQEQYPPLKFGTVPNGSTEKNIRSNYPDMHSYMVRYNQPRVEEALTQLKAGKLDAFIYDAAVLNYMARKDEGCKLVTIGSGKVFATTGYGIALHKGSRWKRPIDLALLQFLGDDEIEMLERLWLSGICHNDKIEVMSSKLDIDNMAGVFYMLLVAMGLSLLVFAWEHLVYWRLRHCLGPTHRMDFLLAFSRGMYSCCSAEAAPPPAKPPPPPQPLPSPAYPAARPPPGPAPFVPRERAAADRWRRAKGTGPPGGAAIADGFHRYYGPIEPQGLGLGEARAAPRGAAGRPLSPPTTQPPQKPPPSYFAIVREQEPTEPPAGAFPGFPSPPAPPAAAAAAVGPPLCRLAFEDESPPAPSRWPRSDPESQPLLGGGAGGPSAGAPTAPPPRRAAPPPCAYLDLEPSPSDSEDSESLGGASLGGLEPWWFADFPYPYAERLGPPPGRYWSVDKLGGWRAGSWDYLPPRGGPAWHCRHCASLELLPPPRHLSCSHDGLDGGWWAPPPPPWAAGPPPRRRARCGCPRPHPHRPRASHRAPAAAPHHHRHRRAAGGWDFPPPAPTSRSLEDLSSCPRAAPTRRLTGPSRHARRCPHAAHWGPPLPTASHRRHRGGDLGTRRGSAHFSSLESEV
# Sequence of GluN1/GluN2D receptors (Q62645 28-1323, other chains not shown): as the sequence (Q62645 28-1323, stated change not applied, other chains not shown) above
# Sequence of GluN1/GluN2C receptors (Q00961 20-1237, other chains not shown): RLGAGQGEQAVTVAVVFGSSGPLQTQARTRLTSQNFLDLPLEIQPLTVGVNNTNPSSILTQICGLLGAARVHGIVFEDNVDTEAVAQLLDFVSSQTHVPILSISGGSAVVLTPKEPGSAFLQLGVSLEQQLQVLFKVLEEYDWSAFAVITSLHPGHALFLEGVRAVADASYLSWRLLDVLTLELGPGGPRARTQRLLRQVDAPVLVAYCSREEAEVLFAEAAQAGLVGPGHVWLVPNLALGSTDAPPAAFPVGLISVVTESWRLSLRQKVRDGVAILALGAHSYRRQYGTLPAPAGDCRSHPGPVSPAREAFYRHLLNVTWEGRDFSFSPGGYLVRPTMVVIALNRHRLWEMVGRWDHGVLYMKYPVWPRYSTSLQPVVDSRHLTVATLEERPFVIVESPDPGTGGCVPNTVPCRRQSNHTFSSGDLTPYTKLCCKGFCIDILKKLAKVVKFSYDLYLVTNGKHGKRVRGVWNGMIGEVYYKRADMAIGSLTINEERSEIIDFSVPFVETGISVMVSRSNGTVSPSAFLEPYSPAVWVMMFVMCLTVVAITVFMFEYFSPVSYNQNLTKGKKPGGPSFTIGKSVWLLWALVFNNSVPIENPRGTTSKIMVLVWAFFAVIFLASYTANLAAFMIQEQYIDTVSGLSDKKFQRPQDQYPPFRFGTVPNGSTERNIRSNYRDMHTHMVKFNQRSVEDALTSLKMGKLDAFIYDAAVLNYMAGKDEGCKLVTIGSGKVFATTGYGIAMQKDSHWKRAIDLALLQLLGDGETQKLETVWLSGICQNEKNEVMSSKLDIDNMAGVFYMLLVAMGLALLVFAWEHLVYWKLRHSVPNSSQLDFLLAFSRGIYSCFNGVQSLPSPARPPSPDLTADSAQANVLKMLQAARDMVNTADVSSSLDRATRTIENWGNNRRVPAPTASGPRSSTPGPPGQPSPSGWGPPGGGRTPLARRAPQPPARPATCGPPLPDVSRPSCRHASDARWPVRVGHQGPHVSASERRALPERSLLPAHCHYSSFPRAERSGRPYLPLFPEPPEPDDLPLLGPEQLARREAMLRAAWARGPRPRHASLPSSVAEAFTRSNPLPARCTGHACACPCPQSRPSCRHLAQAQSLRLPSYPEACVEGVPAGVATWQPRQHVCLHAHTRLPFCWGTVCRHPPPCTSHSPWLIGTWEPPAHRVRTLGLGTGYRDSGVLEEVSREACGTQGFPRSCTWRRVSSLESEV
# Sequence of GluN1^ΔCTD/GluN2C receptors (Q00961 20-1237, stated change not applied, other chains not shown): as the sequence (Q00961 20-1237, other chains not shown) above
# Sequence of GluN1/GluN2C^ΔCTD receptors (Q00961 20-842, stated change not applied, other chains not shown): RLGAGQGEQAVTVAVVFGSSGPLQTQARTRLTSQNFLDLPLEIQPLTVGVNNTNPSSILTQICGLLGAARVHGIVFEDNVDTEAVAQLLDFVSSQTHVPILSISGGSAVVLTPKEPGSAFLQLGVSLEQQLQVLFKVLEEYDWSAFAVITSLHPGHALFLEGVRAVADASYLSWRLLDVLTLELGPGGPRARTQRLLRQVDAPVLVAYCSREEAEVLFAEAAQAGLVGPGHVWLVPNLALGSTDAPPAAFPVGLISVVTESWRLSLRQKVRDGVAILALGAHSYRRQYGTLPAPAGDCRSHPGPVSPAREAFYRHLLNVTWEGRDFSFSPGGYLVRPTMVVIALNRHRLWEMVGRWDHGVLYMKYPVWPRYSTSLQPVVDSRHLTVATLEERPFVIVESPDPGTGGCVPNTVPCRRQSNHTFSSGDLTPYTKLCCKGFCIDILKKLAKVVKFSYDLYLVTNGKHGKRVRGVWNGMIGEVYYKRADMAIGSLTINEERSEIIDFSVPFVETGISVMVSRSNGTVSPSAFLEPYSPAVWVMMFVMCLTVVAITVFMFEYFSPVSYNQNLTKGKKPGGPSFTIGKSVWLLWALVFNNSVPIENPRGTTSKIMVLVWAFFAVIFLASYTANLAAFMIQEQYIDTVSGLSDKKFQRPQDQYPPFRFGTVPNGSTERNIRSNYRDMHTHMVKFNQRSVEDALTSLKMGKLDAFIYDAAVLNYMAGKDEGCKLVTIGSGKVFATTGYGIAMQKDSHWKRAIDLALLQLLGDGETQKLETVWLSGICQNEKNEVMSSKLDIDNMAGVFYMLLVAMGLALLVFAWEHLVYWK
smiles,measurement,setting,value
CC(C)CCCc1ccc2cc(C(=O)O)ccc2c1 [UBP684],% potentiation of agonist-evoked current,[1],5 ± 3%
same,effect of PKC activation by PMA on PAM activity,GluN1/GluN2A receptors; [11],larger % potentiation
same,effect of PKA activation on % potentiation,GluN1/GluN2A receptors; [12],unchanged
same,% potentiation of agonist response,"GluN1/GluN2A receptors; 50 µM compound, H2O-injected control oocytes (Fig. 6A)",47 ± 13%
same,% potentiation of agonist-evoked current,GluN1/GluN2A receptors; [13],24 ± 5%
same,% potentiation of agonist response,"GluN1/GluN2A receptors; 50 µM compound, oocytes injected with 5 mM EGTA (Fig. 6A)",9 ± 3%
same,% potentiation of agonist response,"GluN1/GluN2A receptors; 50 µM compound, un-injected control oocytes (Fig. 6A)",54 ± 5%
same,% inhibition of agonist-evoked current,[2],20 ± 3%
same,% potentiation of agonist-evoked current,[3],19 ± 7%
same,effect of PKC activation by PMA on PAM activity,"[4]; 2 µM PMA for 10 minutes, 50 µM UBP684, 100 µM PS (Fig. 7G, H)",increased
same,% potentiation of agonist-evoked current,"[4]; 50 µM compound, 10 µM L-glutamate/10 µM glycine (Fig. 1C)",27 ± 5%
same,reduction of potentiation by GluN2A CTD deletion compared to wildtype,"[4]; 50 µM compound, compared to wildtype",approximately 50%
same,effect of EGTA injection on potentiation/modulation,GluN1/GluN2C receptors,no significant effect
same,% potentiation of agonist-evoked current,[5],3 ± 2%
same,% potentiation of agonist-evoked current,[6],44 ± 8%
same,change of GluN1-GFP fluorescence lifetime (movement of the GluN1 CTD),[7],significant increase
same,effect of EGTA injection on potentiation/modulation,GluN1/GluN2D receptors,no significant effect
same,effect of PKC activation by PMA on PAM activity,GluN1/GluN2B receptors; [11],larger % potentiation
same,effect of PKA activation on % potentiation,GluN1/GluN2B receptors; [12],unchanged
same,% potentiation of agonist response,"GluN1/GluN2B receptors; 50 µM compound, H2O-injected control oocytes (Fig. 6B)",45 ± 5%
same,% potentiation of agonist-evoked current,GluN1/GluN2B receptors; [13],33 ± 4%
same,% potentiation of agonist response,"GluN1/GluN2B receptors; 50 µM compound, oocytes injected with 5 mM EGTA (Fig. 6B)",28 ± 2%
same,% potentiation of agonist response,"GluN1/GluN2B receptors; 50 µM compound, un-injected control oocytes (Fig. 6B)",48 ± 4%
same,% potentiation of agonist-evoked current,[8],74.4 ± 7.0%
same,reduction of potentiation by GluN2D CTD deletion compared to wildtype,[9],approximately 50%
same,% potentiation of agonist-evoked current,[10],23 ± 4%
